# Experimental data of several laboratories.
# Lines come from different studies, so protocols differ.
# Target: Serine/threonine-protein kinase PLK4 (PLK4, Homo sapiens, UniProt O00444)
# Residues used in one study (O00444 1-970): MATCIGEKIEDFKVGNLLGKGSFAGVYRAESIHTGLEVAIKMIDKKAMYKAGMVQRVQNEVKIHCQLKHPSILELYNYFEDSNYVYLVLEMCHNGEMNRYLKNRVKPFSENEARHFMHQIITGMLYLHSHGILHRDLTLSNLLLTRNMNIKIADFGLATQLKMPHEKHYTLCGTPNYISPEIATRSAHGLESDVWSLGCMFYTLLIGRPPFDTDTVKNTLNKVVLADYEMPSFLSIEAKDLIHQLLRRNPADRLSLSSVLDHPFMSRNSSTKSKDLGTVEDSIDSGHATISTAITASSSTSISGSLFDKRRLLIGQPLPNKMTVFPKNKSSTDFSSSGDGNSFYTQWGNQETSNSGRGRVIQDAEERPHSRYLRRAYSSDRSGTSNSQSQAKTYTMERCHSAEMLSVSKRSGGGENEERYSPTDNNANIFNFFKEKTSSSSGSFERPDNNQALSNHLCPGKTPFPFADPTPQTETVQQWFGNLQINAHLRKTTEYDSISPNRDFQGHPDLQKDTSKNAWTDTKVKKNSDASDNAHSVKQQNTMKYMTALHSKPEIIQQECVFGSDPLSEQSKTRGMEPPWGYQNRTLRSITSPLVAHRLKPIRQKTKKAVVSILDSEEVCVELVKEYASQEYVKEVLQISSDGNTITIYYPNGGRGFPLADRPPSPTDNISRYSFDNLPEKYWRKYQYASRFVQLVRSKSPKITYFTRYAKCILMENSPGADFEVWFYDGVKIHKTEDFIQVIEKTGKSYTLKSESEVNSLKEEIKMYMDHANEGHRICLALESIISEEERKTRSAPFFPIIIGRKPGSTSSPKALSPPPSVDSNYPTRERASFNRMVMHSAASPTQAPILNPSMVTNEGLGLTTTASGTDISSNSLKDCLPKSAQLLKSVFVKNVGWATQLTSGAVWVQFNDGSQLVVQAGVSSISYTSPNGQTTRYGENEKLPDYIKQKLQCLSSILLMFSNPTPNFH
SMILES,read-out,method,tested at,remaining binding
O=C(c1ccc(Nc2ncc(Cl)c(-c3cc4ccccc4s3)n2)cc1)N1CCC(N2CCCC2)CC1,binding,competition with immobilised ligand,1 µM,39%
CC(=O)c1c(NS(C)(=O)=O)c2cc(-c3ccc(Cl)cc3)c(-c3ccc(Cl)cc3Cl)nc2n(C)c1=O,cell-free assay,competition with immobilised ligand,1 µM,100%
C=CC(=O)N1CCC(C(=O)NCC(=O)N2CCN(c3nc(-c4cnc(N)nc4C(F)F)nc(N4CCOCC4)n3)CC2)CC1,binding,competition with immobilised ligand,1 µM,89%
F[C@@H]1CCN(c2nccc(-c3cnn4ncccc34)n2)C1,binding,,1 µM,100%
N#Cc1ccccc1CSc1nnc2c(n1)[nH]c1ccccc12,binding,competition with immobilised ligand,10 µM,100%
CN(c1nccc(-c2cnn3ncccc23)n1)C1CC1,binding,,1 µM,100%
C[C@@H](c1ccc(-n2cnc3c(N)ncnc32)cc1)N1CCc2nn(C)c(Cc3ccccc3)c2C1=O,binding,competition with immobilised ligand,0.1 µM,72%
CN1CCN(c2cnc3c(C4CCN(C(=O)c5ccc(OC(F)(F)F)cc5N)CC4)ncnc3c2)CC1,cell-free assay,competition with immobilised ligand,1 µM,83%
CN(C)c1nccc(-c2cnn3ncccc23)n1,binding,,1 µM,96%
CN(C(=O)c1ccccc1)c1cc(N(C)c2ccc3c(c2)CCc2ccc(C(=O)NCCN4CCOCC4)cc2C3=O)ccc1F,cell-free assay,competition with immobilised ligand,1 µM,93%
O=C(NCCCN1CCOCC1)c1ccc(Nc2ncc(Cl)c(-c3ccc(Cl)s3)n2)cc1,binding,competition with immobilised ligand,1 µM,38%
CNC(=O)[C@@H]1CC[C@@H](n2c(-c3ccc4cnccc4c3)nc3ccc(C(=O)NCc4cccc(C(N)=O)c4)cc32)C1,binding,competition with immobilised ligand,1 µM,100%
N[C@H]1CCN(c2nccc(-c3cnn4ncccc34)n2)C1,binding,,1 µM,100%
O=C1CCc2cc(Nc3cc(OC4CCOCC4)c([N+](=O)[O-])cc3Cl)ccc2N1,cell-free assay,competition with immobilised ligand,1 µM,86%
COc1ncc2cc3ccccc3nc2c1C#N,cell-free assay,competition with immobilised ligand,5 µM,100%
CN([C@@H]1CCc2c(CC(=O)O)c3cc(S(C)(=O)=O)ccc3n2C1)S(=O)(=O)c1ccc(F)cc1,cell-free assay,competition with immobilised ligand,1 µM,100%
C[C@@H]1CCN(c2nccc(-c3cnn4ncccc34)n2)C1,binding,,1 µM,100%
